Numbered stars: 1 amine (or outer) side, 2 acyl side, 3 side chain; on linkers, the order of the positions; unused ones are H or OH. Bridge positions count the residues as written; N and C are the ends. Square brackets hold non-standard residues; d marks the D form. Peptide text beside a SMILES is read from it. 1Nal = N[C@@H](Cc1cccc2ccccc12)C(=O)O; 2Nal = N[C@@H](Cc1ccc2ccccc2c1)C(=O)O; CH2 = C([*:1])[*:2]

The target in experiment [1] is T1, Mu-type opioid receptor (Rattus norvegicus, UniProt P33535). The experiment can be described thus: Displacement of [3H]diprenorphine from rat mu opioid receptor expressed in rat C6 cells after 1 hr by liquid scintillation counting. The experiment is classed as cell-based. A digest of the protocol:
(§1)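 Membranes from C6 glioma cells stably expressing rat MOR or DOR, or CHO cells expressing human KOR (10-20 μg protein), incubated with 0.2 nM [3H]diprenorphine and increasing peptide concentrations in 50 mM Tris-HCl pH 7.4 for 1 h at 25 °C. Filtered and counted by scintillation. Nonspecific binding defined with 10 μM naloxone.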
In general terms: Displacement assays read how much labelled ligand stays bound in the presence of the test substance.

For experiment [2], the target named is T2, Kappa-type opioid receptor (Homo sapiens, UniProt P41145). The experiment can be described thus: Agonist activity at human kappa opioid receptor expressed in CHO cells assessed as stimulation of [35S]GTPgammaS binding at 10 uM after 1 hr by liquid scintillation counting relative to U69593. The experiment is classed as functional, cell-based. In short, it runs like this: (§2)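 Membranes (20-30 μg protein) from C6-MOR, C6-DOR or CHO-KOR cells incubated 1 h at 25 °C in 50 mM Tris-HCl pH 7.4, 100 mM NaCl, 5 mM MgCl2 with 0.1 nM [35S]GTPγS, 100 μM GDP and peptide at 0.001-10000 nM or 10 μM. Filtered and counted.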
T2 sequence (P41145 whole entry): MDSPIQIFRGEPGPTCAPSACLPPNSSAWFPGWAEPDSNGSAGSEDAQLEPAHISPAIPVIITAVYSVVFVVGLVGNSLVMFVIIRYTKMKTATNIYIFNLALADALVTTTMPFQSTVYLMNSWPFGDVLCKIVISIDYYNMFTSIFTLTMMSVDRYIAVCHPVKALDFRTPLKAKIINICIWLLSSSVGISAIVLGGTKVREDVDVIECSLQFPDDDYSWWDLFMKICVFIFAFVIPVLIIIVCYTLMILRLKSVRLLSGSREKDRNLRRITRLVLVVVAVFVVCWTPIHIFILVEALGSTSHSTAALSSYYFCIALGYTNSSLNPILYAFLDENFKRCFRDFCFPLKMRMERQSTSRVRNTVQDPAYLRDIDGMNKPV
(GTPγS resists hydrolysis and so accumulates on activated G proteins.)

Experiment [3] addresses T3, Delta-type opioid receptor (Rattus norvegicus, UniProt P33533). Put plainly: Displacement of [3H]diprenorphine from rat delta opioid receptor expressed in rat C6 cells after 1 hr by liquid scintillation counting. Type of experiment: cell-based. A digest of the protocol:
as §1

Experiment [4] deals with Delta-type opioid receptor (Rattus norvegicus) (UniProt P33533). Put plainly: Agonist activity at rat delta opioid receptor expressed in rat C6 cells assessed as stimulation of [35S]GTPgammaS binding at 10 uM after 1 hr by liquid scintillation counting relative to SNC80. Type of experiment: functional, cell-based. A digest of the protocol: as §2
Delta-type opioid receptor (Rattus norvegicus), sequence (P33533 whole entry): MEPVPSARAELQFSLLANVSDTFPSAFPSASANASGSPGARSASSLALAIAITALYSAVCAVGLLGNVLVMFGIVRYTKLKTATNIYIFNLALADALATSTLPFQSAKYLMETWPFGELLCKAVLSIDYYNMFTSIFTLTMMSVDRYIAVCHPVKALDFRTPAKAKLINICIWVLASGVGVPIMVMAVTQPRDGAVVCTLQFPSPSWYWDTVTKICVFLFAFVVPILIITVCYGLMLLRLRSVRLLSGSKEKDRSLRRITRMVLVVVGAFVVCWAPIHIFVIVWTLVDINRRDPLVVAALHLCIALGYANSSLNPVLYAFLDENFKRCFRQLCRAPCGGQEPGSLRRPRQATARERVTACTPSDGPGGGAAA
Experiment [5] concerns the target Mu-type opioid receptor (Rattus norvegicus) (UniProt P33535). Put plainly: Agonist activity at rat mu opioid receptor expressed in rat C6 cells assessed as stimulation of [35S]GTPgammaS binding at 10 uM after 1 hr by liquid scintillation counting relative to DAMGO. The experiment is classed as functional, cell-based. In short, it runs like this: as §2
The target of experiment [6] is T2, Kappa-type opioid receptor. The experiment can be described thus: Displacement of [3H]diprenorphine from human kappa opioid receptor expressed in CHO cells after 1 hr by liquid scintillation counting. The experiment is classed as cell-based. In short, it runs like this:
as §1

Experiment [7] deals with T2, Kappa-type opioid receptor. Put plainly: Ratio of compound Ki to 5R,8S,11S,14S)-14-((S)-2-amino-3-(4-hydroxyphenyl)propanamido)-8,11-dibenzyl-7,10,13-trioxo-1,3-dithia-6,9,12-triazacyclopentadecane-5-carboxamide Ki for human kappa opioid receptor expressed in CHO cells. Type of experiment: cell-based.
Experiment [8] has as its target Delta-type opioid receptor (Rattus norvegicus) (UniProt P33533). Put plainly: Ratio of compound Ki to 5R,8S,11S,14S)-14-((S)-2-amino-3-(4-hydroxyphenyl)propanamido)-8,11-dibenzyl-7,10,13-trioxo-1,3-dithia-6,9,12-triazacyclopentadecane-5-carboxamide Ki for rat delta opioid receptor expressed in rat C6 cells. The experiment is classed as cell-based.
Experiment [9] has the same target. Conditions: C6, 1 uM.
The target of experiment [10] is T2, Kappa-type opioid receptor. Put plainly: Agonist activity at human kappa opioid receptor expressed in CHO cells assessed as stimulation of [35S]GTPgammaS binding after 1 hr by liquid scintillation counting. The experiment is classed as functional, cell-based. A digest of the protocol:
as §2

Experiment [11] deals with T1, Mu-type opioid receptor. Put plainly: Agonist activity at rat mu opioid receptor expressed in rat C6 cells assessed as stimulation of [35S]GTPgammaS binding after 1 hr by liquid scintillation counting. The experiment is classed as functional, cell-based. A digest of the protocol: as §2
The target in experiment [12] is T3, Delta-type opioid receptor. Put plainly: Agonist activity at rat delta opioid receptor expressed in rat C6 cells assessed as inhibition of forskolin-stimulated cAMP production after 30 mins by radioimmunoassay. (In general: Changes in cAMP serve as a functional read-out for many G protein-coupled receptors.)
Experiment [13] has as its target T3, Delta-type opioid receptor. The experiment can be described thus: Binding affinity to rat delta opioid receptor expressed in rat C6 cells. Type of experiment: cell-based. In short, it runs like this:
as §1

Experiment [14] deals with Delta-type opioid receptor (Rattus norvegicus) (UniProt P33533). Particulars: C6, 1 uM. The source holds these as a separate data set.

T3 sequence (P33533 whole entry): as above
Mu-type opioid receptor (Rattus norvegicus), sequence (P33535 whole entry): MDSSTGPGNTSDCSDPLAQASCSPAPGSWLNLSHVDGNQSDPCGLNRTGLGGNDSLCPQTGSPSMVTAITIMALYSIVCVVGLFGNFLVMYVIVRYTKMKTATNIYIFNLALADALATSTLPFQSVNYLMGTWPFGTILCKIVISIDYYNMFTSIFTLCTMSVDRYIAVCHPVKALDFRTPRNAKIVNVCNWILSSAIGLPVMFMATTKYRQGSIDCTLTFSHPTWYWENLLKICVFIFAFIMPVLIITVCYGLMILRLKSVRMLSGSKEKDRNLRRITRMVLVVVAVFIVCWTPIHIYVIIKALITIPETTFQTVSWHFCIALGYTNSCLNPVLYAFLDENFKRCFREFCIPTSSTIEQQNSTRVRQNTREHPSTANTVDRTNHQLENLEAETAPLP
T1 sequence (P33535 whole entry): as above

As usually defined, the Ki is a measure of affinity in units of concentration, obtained from inhibition or displacement. Turning to `NC(=O)[C@@H]1CSSC[C@@H](NC(=O)[C@@H](N)Cc2ccc(O)cc2)C(=O)N[C@@H](Cc2ccccc2)C(=O)N[C@@H](Cc2ccc3ccccc3c2)C(=O)N1` (H-Y[dC]F[2Nal]C-NH2; disulfide 2-5), the inhibition constant Ki at Mu-type opioid receptor [1] was found to be 1.2 nM; in experiment [3], 11 nM; in experiment [6], 5.9 nM. In addition, the Efficacy in experiment [2] was 49%; in [4] it was 2%; in experiment [5], 90%.
In the case of `NC(=O)[C@@H]1CSCSC[C@@H](NC(=O)[C@@H](N)Cc2ccc(O)cc2)C(=O)N[C@@H](Cc2ccc3ccccc3c2)C(=O)N[C@@H](Cc2ccccc2)C(=O)N1` (H-Y[dC][2Nal]FC-NH2; linker 2-5 via CH2), the Ratio Ki in experiment [7] and in [8] was above 10 each time. Moreover, the inhibitory constant (Ki) worked out at 0.47 nM on Mu-type opioid receptor [1], 15 nM in [3] and 69 nM in [6]. The figures for the Efficacy in [2], in experiment [4] and in experiment [5] were 35%, 23% and 34%, respectively.
Regarding `NC(=O)[C@@H]1CSSC[C@@H](NC(=O)[C@@H](N)Cc2ccc(O)cc2)C(=O)N[C@@H](Cc2ccccc2)C(=O)N[C@@H](Cc2cccc3ccccc23)C(=O)N1` (H-Y[dC]F[1Nal]C-NH2; disulfide 2-5), the inhibitory constant (Ki) on Mu-type opioid receptor [1] turned out to be 2.5 nM; in experiment [3], 7.1 nM; in experiment [6], 11 nM. Also, the Efficacy was 100% in [2], 15% in [4] and 88% in experiment [5].
For the compound `NC(=O)[C@@H]1CSSC[C@@H](NC(=O)[C@@H](N)Cc2ccc(O)cc2)C(=O)N[C@@H](Cc2ccc3ccccc3c2)C(=O)N[C@@H](Cc2ccccc2)C(=O)N1` (H-Y[dC][2Nal]FC-NH2; disulfide 2-5), the Ratio Ki in experiment [7] and in experiment [8] was above 10 throughout. For the same compound, the values for the inhibition constant Ki (at Mu-type opioid receptor [1]; in experiment [3]; in experiment [6]) were 0.72 nM, 55 nM and 145 nM, respectively. The Efficacy in [2] was determined as 7.5%; in [4] it was 0.7%; in [5], 34%.
The inhibition is the change of the read-out against control, counted positive when it falls. `C=CCN1C[C@H](C)N([C@H](c2ccc(C(=O)N(CC)CC)cc2)c2cccc(OC)c2)C[C@H]1C` registered an inhibition in experiment [9] of 67%.
For `NC(=O)[C@@H]1CSSC[C@@H](NC(=O)[C@@H](N)Cc2ccc(O)cc2)C(=O)N[C@@H](Cc2cccc3ccccc23)C(=O)N[C@@H](Cc2ccccc2)C(=O)N1` (H-Y[dC][1Nal]FC-NH2; disulfide 2-5), the inhibition constant (Ki) is 0.08 nM at Mu-type opioid receptor [1], 34 nM in [3] and 21 nM in experiment [6]. Besides, the Efficacy in [2] turned out to be 59%; in [4], 0%; in [5], 33%. Further, the Ratio Ki in experiment [8] was above 10.
As for `NC(=O)[C@@H]1CSCSC[C@@H](NC(=O)[C@@H](N)Cc2ccc(O)cc2)C(=O)N[C@@H](Cc2cccc3ccccc23)C(=O)N[C@@H](Cc2ccccc2)C(=O)N1` (H-Y[dC][1Nal]FC-NH2; linker 2-5 via CH2), the inhibition constant Ki at Mu-type opioid receptor [1] came to 0.33 nM; in [3], 34 nM; in [6], 5.8 nM. The results for the Efficacy in [2], in [4] and in [5] were 77%, 23% and 91%, respectively. Besides, in [8], the Ratio Ki is above 10.
Turning to `NC(=O)[C@@H]1CSCSC[C@@H](NC(=O)[C@@H](N)Cc2ccc(O)cc2)C(=O)N[C@@H](Cc2ccccc2)C(=O)N[C@@H](Cc2cccc3ccccc23)C(=O)N1` (H-Y[dC]F[1Nal]C-NH2; linker 2-5 via CH2), the Ki on Mu-type opioid receptor [1] was 0.61 nM; in experiment [3] it was 5.2 nM; in experiment [6], 6 nM. In addition, the results for the Efficacy in [2], in experiment [4] and in experiment [5] were 87%, 22% and 100%, respectively.
Broadly, the EC50 is the concentration at which the effect is half-maximal. With `NC(=O)[C@@H]1CSCSC[C@@H](NC(=O)[C@@H](N)Cc2ccc(O)cc2)C(=O)N[C@@H](Cc2ccccc2)C(=O)N[C@@H](Cc2ccc3ccccc3c2)C(=O)N1` (H-Y[dC]F[2Nal]C-NH2; linker 2-5 via CH2), the Ki on Mu-type opioid receptor [1] came to 0.47 nM; in experiment [3] it was 0.48 nM; in experiment [13], 2.1 nM; in [6], 1.3 nM. Moreover, the EC50 in [10] was 12 nM; on Mu-type opioid receptor [11], 1.2 nM; in experiment [12] it was 36 nM. Further, the values for the Efficacy in [2], in experiment [4] and in experiment [5] were 89%, 7% and 99%, respectively. The inhibition in [9] was 37%; in experiment [14], 55%.

For the origin of these results see ChEMBL document CHEMBL1154182 (J Med Chem, 2009).
